Experimental data as given in ChEMBL document CHEMBL3822397, “Synthesis and bioevaluation of novel benzodipyranone derivatives as P-glycoprotein inhibitors for multidrug resistance reversal agents” (Eur J Med Chem, 2016).
Active and inactive are the calls of the source. No cut-off for these calls is given here.

Assays:
HEK293 [1] = test: Potentiation of vincristine-induced cytotoxicity in Flp-In-293 cells assessed as reduction in vincristine IC50 at 8 uM after 72 hrs by SRB assay relative to control; type: functional, Homo sapiens
[2] = molecular target: T1, ATP-dependent translocase ABCB1 (Homo sapiens, UniProt P08183); test: Inhibition of full length human ABCB1 expressed in Flp-In-293 cells assessed as potentiation of vincristine-induced cytotoxicity at 8 uM after 72 hrs by SRB assay relative to control; type: cell-based
T1 sequence (P08183 whole entry): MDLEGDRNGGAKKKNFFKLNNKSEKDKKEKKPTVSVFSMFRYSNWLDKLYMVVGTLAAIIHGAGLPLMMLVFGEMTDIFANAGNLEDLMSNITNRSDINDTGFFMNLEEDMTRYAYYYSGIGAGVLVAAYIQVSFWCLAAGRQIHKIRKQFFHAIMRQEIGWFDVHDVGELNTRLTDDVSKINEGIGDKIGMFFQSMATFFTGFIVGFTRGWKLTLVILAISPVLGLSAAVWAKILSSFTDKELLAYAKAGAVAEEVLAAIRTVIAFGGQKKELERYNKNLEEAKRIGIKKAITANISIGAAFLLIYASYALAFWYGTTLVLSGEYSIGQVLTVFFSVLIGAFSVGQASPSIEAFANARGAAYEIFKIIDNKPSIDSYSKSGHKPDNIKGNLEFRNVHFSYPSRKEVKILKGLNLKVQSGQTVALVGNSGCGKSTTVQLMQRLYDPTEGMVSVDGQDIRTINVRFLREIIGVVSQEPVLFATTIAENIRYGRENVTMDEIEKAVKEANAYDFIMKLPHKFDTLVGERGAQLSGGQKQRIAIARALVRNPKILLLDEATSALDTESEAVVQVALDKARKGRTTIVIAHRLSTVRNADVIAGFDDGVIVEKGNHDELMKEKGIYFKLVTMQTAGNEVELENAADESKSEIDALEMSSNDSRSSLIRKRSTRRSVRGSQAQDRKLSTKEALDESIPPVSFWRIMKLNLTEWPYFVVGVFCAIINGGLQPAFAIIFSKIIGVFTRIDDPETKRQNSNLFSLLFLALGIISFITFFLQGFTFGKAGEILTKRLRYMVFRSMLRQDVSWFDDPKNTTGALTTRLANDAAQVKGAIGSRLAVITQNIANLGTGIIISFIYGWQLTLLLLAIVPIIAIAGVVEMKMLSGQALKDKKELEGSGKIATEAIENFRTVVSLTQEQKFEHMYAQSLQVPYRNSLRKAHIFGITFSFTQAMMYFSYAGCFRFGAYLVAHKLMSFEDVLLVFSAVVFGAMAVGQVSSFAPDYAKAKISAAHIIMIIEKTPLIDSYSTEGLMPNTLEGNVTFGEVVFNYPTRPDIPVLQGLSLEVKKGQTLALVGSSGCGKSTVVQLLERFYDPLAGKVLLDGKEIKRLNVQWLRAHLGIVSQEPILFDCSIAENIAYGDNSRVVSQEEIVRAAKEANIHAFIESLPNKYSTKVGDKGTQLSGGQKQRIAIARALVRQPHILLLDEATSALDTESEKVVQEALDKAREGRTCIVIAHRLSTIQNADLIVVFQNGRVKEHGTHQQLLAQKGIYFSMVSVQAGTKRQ

[3] = molecular target: T1, ATP-dependent translocase ABCB1; test: Inhibition of full length human ABCB1 expressed in Flp-In-293 cells at 2.5 uM incubated for 30 mins by calcein-AM uptake assay relative to control; type: cell-based; conditions: 0.5 h
HEK293 [4] = test: Potentiation of paclitaxel-induced cytotoxicity in Flp-In-293 cells assessed as reduction in paclitaxel IC50 at 8 uM after 72 hrs by SRB assay relative to control; type: functional, Homo sapiens
HEK293 [5] = test: Downregulation of ABCB1 mRNA expression in Flp-In-293 cells transfected with full length human ABCB1 at 5 uM after 72 hrs by RT-PCR analysis; type: functional, cell-based
Summary of the method: (§1)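 ABCB1 mRNA measured after treating ABCB1/Flp-In-293 cells with test compounds for 72 hr. Data given as mean ± SE of three experiments, each in triplicate.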

HEK293 [6] = test: Potentiation of vincristine-induced cytotoxicity in Flp-In-293 cells assessed as reduction in vincristine IC50 at 10 uM after 72 hrs by SRB assay relative to control; type: functional, Homo sapiens
[7] = molecular target: T1, ATP-dependent translocase ABCB1; test: Inhibition of full length human ABCB1 expressed in Flp-In-293 cells assessed as potentiation of vincristine-induced cytotoxicity at 10 uM after 72 hrs by SRB assay relative to control; type: cell-based
[8] = molecular target: T1, ATP-dependent translocase ABCB1; test: Inhibition of ABCB1 in human KBVIN cells assessed as potentiation of paclitaxel-induced cytotoxicity at 8 uM after 72 hrs by SRB assay relative to control; type: cell-based
HEK293 [9] = test: Potentiation of doxorubicin-induced cytotoxicity in Flp-In-293 cells assessed as reduction in doxorubicin IC50 at 10 uM after 72 hrs by SRB assay relative to control; type: functional, Homo sapiens
[10] = molecular target: T1, ATP-dependent translocase ABCB1; test: Inhibition of full length human ABCB1 expressed in Flp-In-293 cells assessed as potentiation of paclitaxel-induced cytotoxicity at 8 uM after 72 hrs by SRB assay relative to control; type: cell-based
[11] = molecular target: T1, ATP-dependent translocase ABCB1; test: Inhibition of full length human ABCB1 expressed in Flp-In-293 cells assessed as potentiation of paclitaxel-induced cytotoxicity at 10 uM after 72 hrs by SRB assay relative to control; type: cell-based
[12] = molecular target: T1, ATP-dependent translocase ABCB1; test: Inhibition of full length human ABCB1 expressed in Flp-In-293 cells at 5 uM incubated for 30 mins by calcein-AM uptake assay relative to control; type: cell-based; conditions: 0.5 h
[13] = molecular target: T1, ATP-dependent translocase ABCB1; test: Inhibition of ABCB1 in human KBVIN cells assessed as potentiation of vincristine-induced cytotoxicity at 10 uM after 72 hrs by SRB assay relative to control; type: cell-based
[14] = molecular target: T1, ATP-dependent translocase ABCB1; test: Inhibition of full length human ABCB1 expressed in Flp-In-293 cells assessed as potentiation of doxorubicin-induced cytotoxicity at 8 uM after 72 hrs by SRB assay relative to control; type: cell-based
[15] = Potentiation of vincristine-induced cytotoxicity in human HeLaS3 assessed as reduction in vincristine IC50 at 8 uM after 72 hrs by SRB assay relative to control; type: functional, HeLa S3
[16] = Potentiation of paclitaxel-induced cytotoxicity in human HeLaS3 assessed as reduction in paclitaxel IC50 at 8 uM after 72 hrs by SRB assay relative to control; type: functional, HeLa S3
[17] = Potentiation of vincristine-induced cytotoxicity in human HeLaS3 assessed as reduction in vincristine IC50 at 10 uM after 72 hrs by SRB assay relative to control; type: functional, HeLa S3
HEK293 [18] = test: Potentiation of paclitaxel-induced cytotoxicity in Flp-In-293 cells assessed as reduction in paclitaxel IC50 at 10 uM after 72 hrs by SRB assay relative to control; type: functional, Homo sapiens
[19] = molecular target: T1, ATP-dependent translocase ABCB1; test: Inhibition of ABCB1 in human KBVIN cells assessed as potentiation of paclitaxel-induced cytotoxicity at 10 uM after 72 hrs by SRB assay relative to control; type: cell-based
HEK293 [20] = test: Potentiation of doxorubicin-induced cytotoxicity in Flp-In-293 cells assessed as reduction in doxorubicin IC50 at 8 uM after 72 hrs by SRB assay relative to control; type: functional, Homo sapiens
[21] = molecular target: T1, ATP-dependent translocase ABCB1; test: Inhibition of full length human ABCB1 expressed in Flp-In-293 cells assessed as potentiation of doxorubicin-induced cytotoxicity at 10 uM after 72 hrs by SRB assay relative to control; type: cell-based
[22] = Potentiation of paclitaxel-induced cytotoxicity in human HeLaS3 assessed as reduction in paclitaxel IC50 at 10 uM after 72 hrs by SRB assay relative to control; type: functional, HeLa S3
[23] = molecular target: T1, ATP-dependent translocase ABCB1; test: Inhibition of ABCB1 in human KBVIN cells assessed as potentiation of vincristine-induced cytotoxicity at 8 uM after 72 hrs by SRB assay relative to control; type: cell-based
HEK293 [24] = test: Effect on ABCB1 mRNA expression in Flp-In-293 cells at 5 uM after 72 hrs by RT-PCR analysis; type: ADME, cell-based; conditions: human, flp-in-293, 72 h; summary of the method: as §1

With `Cc1cccc(-c2coc3c(c(O)cc4occ(-c5cccc(C)c5)c(=O)c43)c2=O)c1` the “fold change (FC)” value (HEK293 [1]) was 7.8, the “fold change (FC)” value [2] was 15.6 and the “fold change (FC)” value [3] was 1.58. The “fold change (FC)” value (HEK293 [4]) was 1.5, the Activity (HEK293 [5]) was “Active” and the “fold change (FC)” value (HEK293 [6]) was 9.1. The “fold change (FC)” value [7] was 21, the “fold change (FC)” value [8] was 19 and the “fold change (FC)” value (HEK293 [9]) was 1.6. The “fold change (FC)” value [10] was 10.8, the “fold change (FC)” value [11] was 16.1 and the “fold change (FC)” value [12] was 2.05. For the same molecule, the “fold change (FC)” value [13] was 29.7, the “fold change (FC)” value [14] was 1.4 and the “fold change (FC)” value [15] was 4.7. For the same molecule, the “fold change (FC)” value [16] was 1.1, the “fold change (FC)” value [17] was 8.8 and the “fold change (FC)” value (HEK293 [18]) was 1.8. For the same molecule, the “fold change (FC)” value [19] was 23.1, the “fold change (FC)” value (HEK293 [20]) was 1.2 and the “fold change (FC)” value [21] was 1.6. The “fold change (FC)” value [22] was 1.4 and the “fold change (FC)” value [23] was 7.4.
For `COc1ccc(-c2coc3c(c(O)cc4occ(-c5ccc(OC)cc5)c(=O)c43)c2=O)cc1`, the “fold change (FC)” value (HEK293 [1]) was 6.6, the “fold change (FC)” value [2] was 1.4 and the “fold change (FC)” value [3] was 1.54. For the same molecule, the “fold change (FC)” value (HEK293 [4]) was 2.7, the Activity (HEK293 [5]) was “inactive” and the “fold change (FC)” value (HEK293 [6]) was 7.1. For the same molecule, the “fold change (FC)” value [7] was 1.6, the “fold change (FC)” value (HEK293 [9]) was 2.1 and the “fold change (FC)” value [10] was 2.1. The “fold change (FC)” value [11] was 8.2, the “fold change (FC)” value [12] was 1.84 and the “fold change (FC)” value [14] was 1.6. The “fold change (FC)” value (HEK293 [18]) was 4.2, the Activity (HEK293 [24]) was “Non-toxic” and the “fold change (FC)” value (HEK293 [20]) was 0.9. For the same molecule, the “fold change (FC)” value [21] was 1.7.
